{"data": "Results of several laboratories", "note": "Protocols differ between the studies behind these lines."}
{"Compound": "COc1ccc(C[C@@H]2NC(=O)[C@@H](CC(C)C)NC(=O)[C@H](C)NC(=O)[C@H](CC(C)C)NC(=O)[C@@H](CC(C)C)NC(=O)[C@H]3CCCN3C2=O)cc1", "medium": "PAMPA", "tested at": "10 µM", "time": "7 h", "Papp [×10⁻⁶ cm/s]": 19}
{"Compound": "O=C(Nc1ccc2c(c1)B(O)OC2)c1ccccc1OCc1ccccc1", "medium": "PAMPA", "tested at": "200 µM", "time": "5 h", "pH": "pH 7.4", "Papp [×10⁻⁶ cm/s]": 1.2}
{"Compound": "CN1CCN([C@@H](c2ccccc2)c2ccc(Cl)cc2)CC1", "medium": "PAMPA", "Papp [×10⁻⁶ cm/s]": 1830}
{"Compound": "O=c1cc(-c2ccccc2)oc2c(O)c(O)ccc12", "medium": "PAMPA-BBB", "tested at": "1 µM", "time": "18 h", "Papp [×10⁻⁶ cm/s]": 6.32}
{"Compound": "COc1ccc(C[C@@H]2NC(=O)[C@@H](CC(C)C)NC(=O)[C@H](CCSC)NC(=O)[C@H](CC(C)C)NC(=O)[C@@H](CC(C)C)NC(=O)[C@H]3CCCN3C2=O)cc1", "medium": "PAMPA", "tested at": "10 µM", "time": "7 h", "Papp [×10⁻⁶ cm/s]": 13}
{"Compound": "Cc1nonc1Cn1nnc2c(N3CC[C@H](O)C3)nc(C(C)(C)C)nc21", "medium": "PAMPA", "Papp [×10⁻⁶ cm/s]": 2.2}
{"Compound": "O=C(Nc1ccc2c(c1)B(O)OC2)c1cccc(OCc2c(Cl)cccc2Cl)c1", "medium": "PAMPA", "tested at": "200 µM", "time": "5 h", "pH": "pH 7.4", "Papp [×10⁻⁶ cm/s]": 0.91}
{"Compound": "NC(=O)[C@@H]1CC(F)(F)CN1C(=O)c1ccc(N2CC(F)(F)C2)c(OCC2CC2)n1", "medium": "PAMPA", "Papp [×10⁻⁶ cm/s]": 5.23}
{"Compound": "Cn1c(=O)c2c(ncn2C)n(C)c1=O", "medium": "PAMPA", "tested at": "200 µM", "time": "5 h", "pH": "pH 7.4", "Papp [×10⁻⁶ cm/s]": 11.7}
{"Compound": "CC(C)[C@H]1C(=O)N[C@@H](CCCN=C(N)N)C(=O)NCC(=O)N[C@@H](CC(=O)O)C(=O)N[C@H](Cc2ccccc2)C(=O)N1C", "medium": "Caco-2", "Papp [×10⁻⁶ cm/s]": "~0.1"}
{"Compound": "COCCOCCOc1c(OC)cc2cc(C(=O)N3C[C@@H](CCl)c4c3cc(O)c3[nH]c(C(=O)OC)cc43)[nH]c2c1OC", "medium": "PAMPA", "tested at": "1 µM", "time": "5 h", "pH": "pH 7.4", "Papp [×10⁻⁶ cm/s]": 3.6}
{"Compound": "O=S(=O)(Nc1ccc2c(c1)B(O)OC2)c1ccc(Cl)cc1", "medium": "PAMPA", "tested at": "200 µM", "time": "5 h", "pH": "pH 7.4", "Papp [×10⁻⁶ cm/s]": 1.7}
{"Compound": "COCCOCCOCCOc1c(OC)cc2cc(C(=O)N3C[C@@H](CCl)c4c3cc(O)c3[nH]c(C(=O)OC)cc43)[nH]c2c1OC", "medium": "PAMPA", "tested at": "1 µM", "time": "5 h", "pH": "pH 7.4", "Papp [×10⁻⁶ cm/s]": 4.2}
{"Compound": "O=C(Nc1ccc2c(c1)B(O)OC2)c1cccc(OCc2ccccc2)c1", "medium": "PAMPA", "tested at": "200 µM", "time": "5 h", "pH": "pH 7.4", "Papp [×10⁻⁶ cm/s]": 0.14}
{"Compound": "CC[C@@H](C)[C@@H]1NC(=O)[C@@H](Cc2ccc(OC)cc2)NC(=O)CN(C)C(=O)[C@H]([C@H](C)CC)NC(=O)[C@@H](Cc2ccc(OC)cc2)NC(=O)CN(C)C1=O", "medium": "PAMPA", "Papp [×10⁻⁶ cm/s]": 29}
